Active and inactive are the calls of the source. The rule behind the calls is not given here. Where only a bound is given, the exact number is not on record here.

Activity, inhibition and viability data for 2 molecules are collected here from ChEMBL document CHEMBL2429859, “Inhibiting aberrant signal transducer and activator of transcription protein activation with tetrapodal, small molecule Src homology 2 domain binders: promising agents against multiple myeloma” (J Med Chem, 2013).

Data set [1] relates to RPMI-8226. The experiment in a line: Induction of apoptosis in human RPMI8226 cells at 10 to 15 uM by annexin V/propidium iodide staining-based flow cytometric analysis. Type of data set: functional, cell-based. The conditions noted are these: TDE = time-dependent effect. Put shortly:
(§1)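 Apoptosis was measured by flow cytometry of Annexin V and propidium iodide staining. Viable, early apoptotic and late apoptotic cells were scored by quadrant, with time points at 24 and 48 h.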

Data set [2] concerns the target Signal transducer and activator of transcription 3 (Homo sapiens, UniProt P40763). The experiment in a line: Inhibition of Stat3-mediated luciferase expression in human 8226 cells at 7.5 to 15 uM after 6 hrs relative to control. Type of data set: cell-based. The method in brief:
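Myeloma cells stably carried a Stat3-driven firefly luciferase reporter (puromycin-selected) and a CMV-driven Renilla luciferase internal control (hygromycin-selected), each selected for 2 weeks. After drug treatment, dual luciferase activity was read as relative luciferase units, firefly/Renilla.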

For data set [3], the system named is RPMI-8226. The experiment in a line: Cytotoxicity against human RPMI8226 cells assessed as cell viability at 7.5 uM after 72 hrs by MTT assay. Type of data set: functional, cell-based. The method in brief: (§2)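 Myeloma lines were seeded at 1-3 x 10^4 cells per well onto compound or vehicle, in triplicate, and cultured 72 h at 37 °C in 5% CO2. Viability was measured colorimetrically by MTT assay relative to DMSO control. EC50 was fitted to a standard dose-response curve where applicable.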

Data set [4] deals with XG6. As to the kind of experiment: Cytotoxicity against human XG6 cells assessed as cell viability at 7.5 uM after 72 hrs by MTT assay. Type of data set: functional, cell-based. The method in brief:
as §2

Data set [5] relates to JJN-3. The experiment in a line: Inhibition of total Stat3 level in human JJN-3 cells at 5 to 10 uM after 6 hrs by Western blot analysis. The class given is functional, cell-based. The method in brief: (§3)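 Treated cells were washed in cold PBS and lysed 30 min on ice in Tris-HCl pH 7.4/NaCl/EDTA/1% NP-40 with PMSF, vanadate and protease inhibitors. Lysates were Bradford-normalized, and 10-30 µg protein was run on 7-10% SDS-PAGE and transferred to PVDF. Blots were blocked in 5% BSA/TBST, probed overnight at 4 °C, then with HRP secondary, and detected by ECL.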

Data set [6] relates to JJN-3. As to the kind of experiment: Induction of apoptosis in human JJN-3 cells assessed as induction of PARP cleavage at 5 to 10 uM by Western blot analysis. Type of data set: functional, cell-based. Put shortly: as §3
Data set [7] concerns JJN-3. The experiment in a line: Induction of apoptosis in human JJN-3 cells at 10 to 15 uM by annexin V/propidium iodide staining-based flow cytometric analysis. The class given is functional, cell-based. The method in brief:
as §1

Data set [8] relates to XG6. As to the kind of experiment: Induction of apoptosis in human XG6 cells at 10 to 15 uM by annexin V/propidium iodide staining-based flow cytometric analysis. The class given is functional, cell-based. Put shortly:
as §1

Data set [9] addresses Tyrosine-protein kinase JAK2 (Homo sapiens) (UniProt O60674). As to the kind of experiment: Inhibition of JAK2 JH1 domain (unknown origin) assessed as residual activity at 5 uM relative to control. Put shortly: (§4)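 Kinase profiling used a KinomeScan at 5 µM across 132 kinases, including 37 with SH2 domains.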
Data set [10] is described as follows: Cytotoxicity against CD138-positive BMNC isolated from multiple myeloma patient assessed as cell viability at 20 uM. The class given is functional. The conditions noted are these: Homo sapiens, read-out: Activity. The method in brief:
(§5)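 Bone marrow mononuclear cells were isolated by Ficoll-Paque separation from 6 myeloma patient aspirates, cultured, and treated with compound. Cells were stained for CD138 and Annexin V, and the decrease in CD138+ (myeloma) and CD138- (non-myeloma) populations was reported.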

For data set [11], the target named is T1, Tyrosine-protein kinase JAK3 (Homo sapiens) (UniProt P52333).
T1 sequence (whole entry): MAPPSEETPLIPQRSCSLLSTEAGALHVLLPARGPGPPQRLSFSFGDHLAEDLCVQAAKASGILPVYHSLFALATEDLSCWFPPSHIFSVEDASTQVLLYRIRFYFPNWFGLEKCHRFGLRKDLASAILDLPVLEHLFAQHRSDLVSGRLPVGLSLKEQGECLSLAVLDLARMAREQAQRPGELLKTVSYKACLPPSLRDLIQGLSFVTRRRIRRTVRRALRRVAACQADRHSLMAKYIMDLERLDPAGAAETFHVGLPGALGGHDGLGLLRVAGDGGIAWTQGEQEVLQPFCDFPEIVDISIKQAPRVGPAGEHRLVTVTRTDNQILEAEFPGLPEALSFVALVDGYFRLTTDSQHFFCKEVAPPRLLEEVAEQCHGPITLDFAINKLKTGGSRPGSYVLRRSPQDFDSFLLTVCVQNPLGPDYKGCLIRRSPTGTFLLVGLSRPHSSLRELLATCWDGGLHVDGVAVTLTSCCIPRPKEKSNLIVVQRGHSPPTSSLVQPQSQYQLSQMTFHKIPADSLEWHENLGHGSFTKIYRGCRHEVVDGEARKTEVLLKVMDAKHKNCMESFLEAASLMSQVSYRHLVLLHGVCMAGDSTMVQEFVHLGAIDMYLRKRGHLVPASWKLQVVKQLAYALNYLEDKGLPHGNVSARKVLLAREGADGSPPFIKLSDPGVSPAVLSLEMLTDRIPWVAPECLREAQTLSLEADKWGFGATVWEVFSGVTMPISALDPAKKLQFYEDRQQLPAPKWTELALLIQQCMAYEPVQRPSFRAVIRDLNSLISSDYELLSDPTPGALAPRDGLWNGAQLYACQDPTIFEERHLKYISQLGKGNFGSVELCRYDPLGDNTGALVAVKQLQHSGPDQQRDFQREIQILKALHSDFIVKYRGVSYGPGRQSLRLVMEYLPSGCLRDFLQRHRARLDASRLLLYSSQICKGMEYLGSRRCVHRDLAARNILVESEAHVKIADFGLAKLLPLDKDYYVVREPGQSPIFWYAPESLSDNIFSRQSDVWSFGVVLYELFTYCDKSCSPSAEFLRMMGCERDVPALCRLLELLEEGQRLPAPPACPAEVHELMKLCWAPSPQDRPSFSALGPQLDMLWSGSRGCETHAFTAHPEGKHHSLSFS
As to the kind of experiment: Inhibition of JAK3 JH1 domain (unknown origin) assessed as residual activity at 5 uM relative to control. Put shortly:
as §4

For data set [12], the system named is RPMI-8226. As to the kind of experiment: Induction of apoptosis in human RPMI8226 cells at 10 to 20 uM by annexin V/propidium iodide staining-based flow cytometric analysis. Type of data set: functional, cell-based. The conditions noted are these: TDE = time-dependent effect. The method in brief: as §1
The nature of data set [13]: Cytotoxicity against CD138-negative BMNC isolated from multiple myeloma patient assessed as cell viability at > 20 uM. As to conditions: human. Put shortly: as §5
The subject of data set [14] is JJN-3. The experiment in a line: Inhibition of total Stat3 level in human JJN-3 cells at 10 to 30 uM after 6 hrs by Western blot analysis. The class given is functional, cell-based. The method in brief: as §3
For data set [15], the system named is JJN-3. As to the kind of experiment: Induction of apoptosis in human JJN-3 cells assessed as induction of PARP cleavage at 10 to 30 uM by Western blot analysis. Type of data set: functional, cell-based. Put shortly:
as §3

The test system of data set [16] is XG6. As to the kind of experiment: Induction of apoptosis in human XG6 cells at 10 to 20 uM by annexin V/propidium iodide staining-based flow cytometric analysis. The class given is functional, cell-based. Put shortly: as §1
The nature of data set [17]: Cytotoxicity against BMNC isolated from multiple myeloma patient assessed as inhibition of hematopoietic progenitor colony formation at 30 uM. As to conditions: human.
The subject of data set [18] is JJN-3. The experiment in a line: Induction of apoptosis in human JJN-3 cells at 10 to 20 uM by annexin V/propidium iodide staining-based flow cytometric analysis. The class given is functional, cell-based. The method in brief: as §1

Signal transducer and activator of transcription 3, sequence (P40763 whole entry): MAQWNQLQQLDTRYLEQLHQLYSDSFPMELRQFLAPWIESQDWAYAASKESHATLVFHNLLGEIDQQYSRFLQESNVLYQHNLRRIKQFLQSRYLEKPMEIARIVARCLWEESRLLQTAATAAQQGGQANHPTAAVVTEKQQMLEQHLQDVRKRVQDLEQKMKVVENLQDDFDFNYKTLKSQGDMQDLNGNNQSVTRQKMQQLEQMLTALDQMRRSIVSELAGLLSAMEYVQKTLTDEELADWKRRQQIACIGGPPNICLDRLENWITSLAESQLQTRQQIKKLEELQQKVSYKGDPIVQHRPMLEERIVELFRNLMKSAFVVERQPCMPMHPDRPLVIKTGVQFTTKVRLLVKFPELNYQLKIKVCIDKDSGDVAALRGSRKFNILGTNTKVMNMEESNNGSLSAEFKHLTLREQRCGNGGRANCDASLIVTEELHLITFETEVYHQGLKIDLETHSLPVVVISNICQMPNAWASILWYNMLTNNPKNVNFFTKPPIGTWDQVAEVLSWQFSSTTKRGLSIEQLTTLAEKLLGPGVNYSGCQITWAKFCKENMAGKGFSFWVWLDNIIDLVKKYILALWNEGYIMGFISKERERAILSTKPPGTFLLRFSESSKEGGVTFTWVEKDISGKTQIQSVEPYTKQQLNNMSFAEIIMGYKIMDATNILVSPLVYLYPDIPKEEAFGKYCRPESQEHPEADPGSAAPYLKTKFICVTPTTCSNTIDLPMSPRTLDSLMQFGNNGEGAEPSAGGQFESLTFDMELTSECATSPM
Tyrosine-protein kinase JAK2 (Homo sapiens), sequence (O60674 whole entry, the tested form may be a part): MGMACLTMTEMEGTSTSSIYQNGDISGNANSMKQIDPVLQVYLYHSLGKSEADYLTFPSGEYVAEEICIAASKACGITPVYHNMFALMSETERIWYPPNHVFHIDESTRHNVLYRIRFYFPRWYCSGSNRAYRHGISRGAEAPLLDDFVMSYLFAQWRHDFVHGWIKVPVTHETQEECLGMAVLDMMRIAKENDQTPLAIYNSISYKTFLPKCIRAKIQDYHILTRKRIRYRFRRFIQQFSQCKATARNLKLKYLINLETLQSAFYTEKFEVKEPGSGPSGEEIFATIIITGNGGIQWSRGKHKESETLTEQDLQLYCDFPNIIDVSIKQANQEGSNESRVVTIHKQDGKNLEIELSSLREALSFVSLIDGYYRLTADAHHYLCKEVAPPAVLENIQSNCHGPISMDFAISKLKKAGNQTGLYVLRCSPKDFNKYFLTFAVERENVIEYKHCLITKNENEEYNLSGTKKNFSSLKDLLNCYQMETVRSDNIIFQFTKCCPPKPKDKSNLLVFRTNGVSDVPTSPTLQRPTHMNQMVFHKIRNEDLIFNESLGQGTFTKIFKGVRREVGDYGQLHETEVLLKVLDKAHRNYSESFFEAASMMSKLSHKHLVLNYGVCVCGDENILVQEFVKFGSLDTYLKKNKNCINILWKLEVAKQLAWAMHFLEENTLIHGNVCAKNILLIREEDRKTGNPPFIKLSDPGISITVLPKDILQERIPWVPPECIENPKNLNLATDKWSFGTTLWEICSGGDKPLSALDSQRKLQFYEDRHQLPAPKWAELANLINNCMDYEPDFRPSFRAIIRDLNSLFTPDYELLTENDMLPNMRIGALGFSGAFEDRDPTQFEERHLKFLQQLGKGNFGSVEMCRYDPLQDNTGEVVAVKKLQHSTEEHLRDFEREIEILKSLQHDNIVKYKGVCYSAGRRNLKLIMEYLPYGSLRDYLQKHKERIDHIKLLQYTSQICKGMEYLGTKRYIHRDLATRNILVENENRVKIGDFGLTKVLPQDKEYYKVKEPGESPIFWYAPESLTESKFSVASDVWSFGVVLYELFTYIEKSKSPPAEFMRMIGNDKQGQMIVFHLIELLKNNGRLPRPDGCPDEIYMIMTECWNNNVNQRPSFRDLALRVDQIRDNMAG

Turning to `O=C(O)c1ccc(N(Cc2ccc(C3CCCCC3)cc2)C(=O)CN(Cc2ccccc2C(F)(F)F)S(=O)(=O)c2c(F)c(F)c(F)c(F)c2F)cc1O`, in the data set with RPMI-8226 [1], the Activity entry was “tde”. The inhibition in data set [2] was 50%. Further, the outcome in the data set with RPMI-8226 [3], with XG6 [4], in the data set on JJN-3 [6], in the data set on JJN-3 [7] and with XG6 [8] was Active. Further, the inhibition result with JJN-3 [5] is “inactive”.

Take `Cc1ccc(S(=O)(=O)N(CC(=O)N(Cc2ccc(C3CCCCC3)cc2)c2ccc(C(=O)O)c(O)c2)Cc2ccccc2C(F)(F)F)cc1`: the Activity is 84% in data set [9]; 84% in data set [11]; “tde” in the data set with RPMI-8226 [12]; “Non-toxic” in data set [13]; “Non-toxic” in data set [17]. In addition, the viability at 20 µM in [10] is greater than 50%. Besides, the inhibition entry in the data set on JJN-3 [14] was “inactive”. Also, the outcome in the data set on JJN-3 [15], with XG6 [16] and in the data set on JJN-3 [18] was Active.
